Source: ChEMBL document CHEMBL1123739, “Relationships between DNA-binding kinetics and biological activity for the 9-aminoacridine-4-carboxamide class of antitumor agents” (J Med Chem, 1987)
Where “and” joins values, the source holds several entries; their conditions need not be identical. Identical values can stand only once. Calls of active or inactive are those of the source. The rule behind the calls is not given here.

Experiments:
Calf thymus DNA [1] = experiment: Ratio T2/T1 of DNA dissociation constant from calf thymus; type: functional; conditions: Bos taurus
Summary of the method: (§1)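 Stopped-flow SDS-sequestration assay. Sonicated calf thymus DNA (400 µM base pairs) and 20 µM drug in 0.1 SHE buffer (2 mM HEPES, 10 µM EDTA, 99.4 mM NaCl, pH 7.0) were mixed 1:1 with 20 mM SDS at 20 °C. Absorbance decay was deconvoluted into exponential time constants by curve stripping. At least six runs were averaged; ratios were taken between time constants.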

Calf thymus DNA [2] = experiment: Logarithm of association constant for binding to DNA by ethidium displacement; type: nucleic-acid assay; conditions: Bos taurus
Calf thymus DNA [3] = experiment: DNA dissociation constant from calf thymus; type: functional; conditions: Bos taurus; summary of the method: as §1
Calf thymus DNA [4] = experiment: DNA dissociation constant was determined from calf thymus; type: functional; conditions: Bos taurus; summary of the method: as §1
L1210 = experiment: Evaluated for concentration which when added to cultures of L1210 leukemia cells for a period of 70 hr reduces cell numbers of 50% of control cultures; type: functional, cell-based; conditions: Mus musculus, L1210, 70 h
P388 [5] = experiment: Compound administered intraperitoneally was evaluated for optimal dose (OD) given per day after inoculation of 10e 6 P388 leukemia cells for highest nontoxic dose; type: functional, Mus musculus
Nucleic Acid = experiment: Difference between log K of (AT) and log K of (GC) DNA binding; type: nucleic-acid assay
Calf thymus DNA [6] = experiment: Ratio T3/T2 of DNA dissociation constant from calf thymus; type: functional; conditions: Bos taurus; summary of the method: as §1
Calf thymus DNA [7] = experiment: Ratio T4/T3 of DNA dissociation constant from calf thymus; type: functional; conditions: Bos taurus; summary of the method: as §1
P388 [8] = experiment: Percentage increase in life span treated animals over those of controls injected with P388 leukemia cells;NA means no activity (ILS<20%) at all dose levels; type: functional; conditions: Mus musculus
P388 [9] = experiment: Percentage increase in life span treated animals over those of controls injected with P388 leukemia cells; NA means no activity (ILS<20%) at all dose levels; type: functional; conditions: Mus musculus
P388 [10] = experiment: Percentage increase in life span treated animals over those of controls injected with P388 leukemia cells; NA means no activity (ILS <20%) at all dose levels; type: functional; conditions: Mus musculus
P388 [11] = experiment: Percentage increase in life span treated animals over those of controls injected with P388 leukemia cells; type: functional, Mus musculus
P388 [12] = experiment: Percentage increase in life span treated animals over those of controls injected with P388 leukemia cells; Na means no activity (ILS<20%) at all dose levels; type: functional; conditions: Mus musculus
[13] = test system: L1210 (mouse leukemia cells); experiment: Ability to inhibit growth of mouse leukemia L1210 cells
Calf thymus DNA [14] = experiment: Ratio of DNA dissociation constant from calf thymus; type: functional; conditions: Bos taurus; summary of the method: as §1
Calf thymus DNA [15] = experiment: Ratio T2/T1 of DNA dissociation constant of poly(dG-dC) from calf thymus; type: functional; conditions: Bos taurus
Calf thymus DNA [16] = experiment: Ratio T3/T2 of DNA dissociation constant of poly(dG-dC) from calf thymus; type: functional; conditions: Bos taurus
Calf thymus DNA [17] = experiment: Dissociation constant of poly(dG-dC)DNA binding in calf thymus; type: functional; conditions: Bos taurus
Calf thymus DNA [18] = experiment: Dissociation constant of poly(dG-dC)DNA in calf thymus; type: functional; conditions: Bos taurus

SMILES	Ratio (Calf thymus DNA [1])	Log K (Calf thymus DNA [2])	Time constant T1 (Calf thymus DNA [3]) [ms]	Time constant T2 (Calf thymus DNA [4]) [ms]	OD (P388 [5]) [mg/kg]	Log K delta (Nucleic Acid)	Ratio (Calf thymus DNA [6])	Ratio (Calf thymus DNA [7])	Time constant T3 (Calf thymus DNA [3]) [ms]	Time constant T4 (Calf thymus DNA [3]) [ms]	ILS (P388 [11])	also measured
Nc1c2ccccc2nc2ccccc12 [AMINACRINE]	6.3	6.08 and 6.11	2.5	15	20	0.07						IC50 (L1210): 2600 nM
Nc1c2ccccc2nc2c(C(=O)NCCN3CCOCC3)cccc12	10	7.29 and 7.58	4	40	30	0.29	3.3	4.4	135	590		ILS (P388 [8]): inactive
CN(C)CCNC(=O)c1ccc2c(N)c3ccccc3nc2c1	4.5	7.18 and 7.66	6	27	250	0.48	3.6		98			ILS (P388 [9]): inactive
CN(C)CCN(C)C(=O)c1cccc2c(N)c3ccccc3nc12	5.5	6.37	2	11	30	0						IC50 (L1210): 5300 nM; ILS (P388 [10]): inactive
COc1ccc(C(=O)NCCN(C)C)c2nc3ccccc3c(N)c12	4.6	7.31 and 7.52	22	102		0.21	3.5	6.4	355	2270	27	IC50 (L1210): 0.6 nM
CCN(CC)CCNC(=O)c1cccc2c(N)c3ccccc3nc12	4.3	7.26 and 7.59	3	13	5.9	0.33	3.9	5.5	51	280	70	
COc1cc(C(=O)NCCN(C)C)c2nc3ccccc3c(N)c2c1	4		20	79		0.76	3.9	6.6	311	2050	72	
CN(C)CCNC(=O)c1cccc2c(N)c3ccccc3nc12											98	
CN(C)CCNS(=O)(=O)c1cccc2c(N)c3ccccc3nc12	4.2		5	21	65							ILS (P388 [12]): inactive; IC50 [13]: 13000 nM
CN(C)CCNC(=O)c1ccc2nc3ccccc3c(N)c2c1	2.7	7.08 and 7.55	10	27	12.5	0.47	3.37		90			ILS (P388 [9]): inactive
Nc1c2ccccc2nc2c(C(=O)NCCNCCO)cccc12		7.34 and 7.73	5	17	20	0.39			49	214	73	Ratio (Calf thymus DNA [14]): 3.4 and 2.9 and 4.4
CN(C)CCCCCNC(=O)c1cccc2c(N)c3ccccc3nc12	4	7.45	4	16		0	3.6		58			
CN(C)CCCCNC(=O)c1cccc2c(N)c3ccccc3nc12	4	7.49 and 7.43	4	16		-0.06	3.3		52			Ratio (Calf thymus DNA [15]): 6.5; Ratio (Calf thymus DNA [16]): 3.3; Time constant T1 (Calf thymus DNA [17]): 4 ms; Time constant T2 (Calf thymus DNA [18]): 26 ms; Time constant T3 (Calf thymus DNA [18]): 86 ms; IC50 (L1210): 430 nM
COc1ccc2c(N)c3cccc(C(=O)NCCN(C)C)c3nc2c1	3.2	7.33 and 7.71	26	83		0.38	3.3	3.7	271	1000		ILS (P388 [10]): inactive
CN(C)CCCNC(=O)c1cccc2c(N)c3ccccc3nc12	3.8	7.51 and 7.6	4	15	50	0.09	2.9		44			ILS (P388 [9]): inactive
CN(C)CCCCCCNC(=O)c1cccc2c(N)c3ccccc3nc12	4.8	7.41 and 7.4	4	19		-0.01	4.2		80			
COc1ccc2c(N)c3ccccc3nc2c1C(=O)NCCN(C)C	2.9	7.21 and 7.12	7	20		-0.09	4.4		87			ILS (P388 [10]): inactive
COc1cccc2c(N)c3cccc(C(=O)NCCN(C)C)c3nc12	4.1	7.62 and 7.83	17	69		0.21	4.3	3.6	299	1080	81	
COc1ccc2nc3c(C(=O)NCCN(C)C)cccc3c(N)c2c1	2.8	7.64 and 7.66	9	25		0.02	2.6	5.2	64	330		ILS (P388 [10]): inactive
COc1cccc2nc3c(C(=O)NCCN(C)C)cccc3c(N)c12	5	7.68 and 7.55	6	30		-0.18	5.6		168			ILS (P388 [10]): inactive
